Key:
[1] = target: T1, Amine oxidase [flavin-containing] A (Rattus norvegicus, UniProt P21396); assay: Binding affinity to MAOA imidazoline binding site in rat brain mitochondrial homogenate assessed as 4-hydroxyquinoline production by spectrophotometry; type: tissue-based
T1 sequence (P21396 whole entry): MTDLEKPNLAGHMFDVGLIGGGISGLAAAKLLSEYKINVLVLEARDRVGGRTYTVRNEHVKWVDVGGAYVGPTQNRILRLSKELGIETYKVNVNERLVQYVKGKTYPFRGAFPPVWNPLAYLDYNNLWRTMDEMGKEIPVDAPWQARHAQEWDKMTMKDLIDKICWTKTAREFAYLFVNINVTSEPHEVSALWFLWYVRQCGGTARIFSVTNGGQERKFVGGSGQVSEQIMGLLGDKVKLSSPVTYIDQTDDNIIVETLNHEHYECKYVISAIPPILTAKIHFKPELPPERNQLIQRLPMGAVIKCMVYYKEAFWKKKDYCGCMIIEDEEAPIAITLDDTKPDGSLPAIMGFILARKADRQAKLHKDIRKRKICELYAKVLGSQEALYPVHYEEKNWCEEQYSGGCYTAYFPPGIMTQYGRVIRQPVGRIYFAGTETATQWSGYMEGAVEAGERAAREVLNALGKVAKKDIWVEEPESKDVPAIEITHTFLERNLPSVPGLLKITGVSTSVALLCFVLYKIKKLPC
Summary of the method: (§1)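 Rat brain mitochondrial homogenates, with protein measured by Bradford. Fractions were preincubated for 5 min at 37 °C with 250 nM selegiline (MAO-A assay) or 250 nM clorgyline (MAO-B assay). Compounds were added in DMSO, followed 5 min later by kynuramine at its KM for each isoform. Incubation ran 30 min at 37 °C and was stopped with trichloroacetic acid, then centrifuged. 4-Hydroxyquinoline was read at 314 nm, or by fluorescence (ex 315/em 380 nm) if compounds interfered.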

[2] = target: T2, Amine oxidase [flavin-containing] B (Rattus norvegicus, UniProt P19643); assay: Binding affinity to MAOB imidazoline binding site in rat brain mitochondrial homogenate assessed as 4-hydroxyquinoline production by spectrophotometry; type: tissue-based; summary of the method: as §1
T2 sequence (P19643 whole entry): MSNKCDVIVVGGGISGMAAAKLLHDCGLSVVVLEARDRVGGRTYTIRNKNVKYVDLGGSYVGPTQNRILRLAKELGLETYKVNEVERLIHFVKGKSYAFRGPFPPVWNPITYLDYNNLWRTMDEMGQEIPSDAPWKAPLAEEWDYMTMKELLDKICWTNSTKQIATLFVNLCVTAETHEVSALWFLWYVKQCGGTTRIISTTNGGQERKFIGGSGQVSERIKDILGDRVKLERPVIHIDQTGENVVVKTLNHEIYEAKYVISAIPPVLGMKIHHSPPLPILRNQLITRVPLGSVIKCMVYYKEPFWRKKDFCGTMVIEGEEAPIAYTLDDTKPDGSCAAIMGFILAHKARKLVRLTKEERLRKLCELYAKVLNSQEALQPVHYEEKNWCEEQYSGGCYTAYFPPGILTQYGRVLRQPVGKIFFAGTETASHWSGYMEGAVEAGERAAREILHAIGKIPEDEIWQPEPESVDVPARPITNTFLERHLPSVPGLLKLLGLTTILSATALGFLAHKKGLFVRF

Rattus norvegicus [3] = species on record: Rattus norvegicus; assay: Selectivity index, ratio of Ki rat for MAOA to Ki for rat MAOB
Rattus norvegicus [4] = species on record: Rattus norvegicus; assay: Selectivity index, ratio of Ki rat for MAOB to Ki for rat MAOA

| Ki [1] [µM] | Ki [2] [µM] | Ratio Ki (Rattus norvegicus [3]) | IC50 [1] [µM] | IC50 [2] [µM] | Ratio Ki (Rattus norvegicus [4]) | SMILES |
| --- | --- | --- | --- | --- | --- | --- |
| 181 | > 1000 | < 0.181 | – | – | – | O=[N+]([O-])c1ccc(C2=NCCN2)cc1 |
| 114 | 1000 | 0.114 | – | – | – | COc1cc(C2=NCCN2)cc(OC)c1OC |
| > 1000 | 25.3 | > 39.5 | – | – | – | c1ccc(C2=NCCN2)nc1 |
| 102 | 13.1 | 7.79 | – | – | – | Cc1ccc(C2=NCCN2)cc1 |
| 166 | 5.35 | 31.1 | – | – | – | Clc1ccc(C2=NCCN2)cc1 |
| 13.9 | 1.49 | 9.32 | – | – | – | c1ccc2cc(C3=NCCN3)ccc2c1 [BENAZOLINE] |
| > 1000 | > 1000 | – | – | – | – | c1coc(C2=NCCN2)c1 |
| > 1000 | 24.6 | > 40.7 | – | – | – | Clc1ccccc1C1=NCCN1 |
| 28.8 | 3.98 | 10.5 | – | – | – | Clc1ccc(C2=NCCN2)c(Cl)c1 |
| 28.8 | 21.3 | 1.35 | – | – | – | c1ccc(C2=NCCN2)cc1 |
| 12.8 | 1.38 | 9.27 | – | – | – | O=C(Oc1ccc(C2=NCCN2)cc1)c1ccccc1 |
| 24.9 | 3.63 | – | 65 | 9.1 | – | c1ccc2oc(C3=NCCN3)cc2c1 |
| 13.6 | 1000 | 0.013 | – | – | 73 | COc1ccc(C2=NCCN2)cc1OC |
| > 1000 | 19.3 | > 51.9 | – | – | – | O=[N+]([O-])c1cccc(C2=NCCN2)c1 |
| 15.8 | 32.7 | 0.48 | – | – | – | COc1ccc(C2=NCCN2)cc1 |
| 4.86 | 5.32 | 0.91 | 12.7 | 13.3 | – | c1ccc2nc(C3=NCCN3)ccc2c1 |

From ChEMBL document CHEMBL1154534, “Ultrasound promoted synthesis of 2-imidazolines in water: a greener approach toward monoamine oxidase inhibitors” (Bioorg Med Chem Lett, 2009)
